Most compounds without a hit are left out; they make up all but 3% or so of the library.
C2C12 statin: suppressors of statin myotoxicity in C2C12 myotubes, primary screen, cell-based, single point, plate reader; 330,000 tested, 0.78% active; C2C12 myotubes + simvastatin, ATP luminescence, 48 h; scaled: DMSO 0, geranylgeraniol control 100; rescue of ATP level, % at 7.49 µM;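 active = mean ATP rescue above about 67%, or every replicate alone reaching that limit, limit read from the data, passing the limit was not always enough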;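 note: myotubes were challenged with 10 µM simvastatin during compound exposure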
S100A4 MyoIIA: inhibitors of S100A4-myosin IIA peptide binding, primary screen, biochemical, fluorescence polarization, TAMRA-MyoIIA peptide; Protein S100-A4 (Homo sapiens), P26447; inhibition, % at 10.7 µM; 360,000 tested, 0.14% active; AID 652163, 2013;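 active = mean inhibition of at least 70% across replicates, with every replicate also reaching that level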
Target sequence (P26447 whole entry, looked up): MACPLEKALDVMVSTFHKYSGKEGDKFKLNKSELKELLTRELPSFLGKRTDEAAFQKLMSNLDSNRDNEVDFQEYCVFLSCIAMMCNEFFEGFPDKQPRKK
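Material: S100A4 monomer protein | Medium: HEPES pH 7.2 with CaCl2, KCl, NaCl, DTT, Triton | Reagent: Labelled myosin peptide probe, 5 nM | Doses: One dose per compound | Times: 5 min incubation before reading | Benchmarks: Neutral control DMSO, positive control TFP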
SIRT5 block: SIRT5 desuccinylase inhibitors, primary screen, biochemical, fluorescence imaging, single point, set 5 | NAD-dependent protein deacylase sirtuin-5, mitochondrial (Homo sapiens), Q9NXA8 | Purified SirT5, succinyl-peptide AMC, trypsin-coupled fluorescence | inhibition, % at 15 µM | 330,000 tested, 1.1% active | AID 652115, 2013; in the data active = inhibition above about 15%
Target sequence (Q9NXA8 whole entry, looked up): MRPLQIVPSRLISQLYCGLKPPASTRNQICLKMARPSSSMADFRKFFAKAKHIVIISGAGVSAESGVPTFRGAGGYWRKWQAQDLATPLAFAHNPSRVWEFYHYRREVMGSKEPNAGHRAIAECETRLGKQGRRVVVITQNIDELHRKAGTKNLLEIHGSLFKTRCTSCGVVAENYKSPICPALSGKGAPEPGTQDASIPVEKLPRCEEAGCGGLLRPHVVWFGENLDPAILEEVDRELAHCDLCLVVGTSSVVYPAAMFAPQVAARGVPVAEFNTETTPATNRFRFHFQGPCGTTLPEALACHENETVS
Ecoli rRNA inh: reduced GFP signal of wild-type E. coli, primary screen, bacterial rRNA inhibitor project, GFP/RFP fluorescence, OD600, single point. E. coli WT GFP vs humanized-ribosome RFP mutants, 24 h; stronger effect = lower value; DMSO median 0, no signal -100. GFP signal change (wild-type ribosome), % (test concentration not listed). 350,000 tested, 1.6% active;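 active = significant combined selectivity score with lowered wild-type GFP, culture density cut under 30%, mutant RFP and density less affected; inactive = any of these conditions unmet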
PGC1a acetyl inh: inhibitors of PGC1a acetylation signal, primary screen, cell-based, U2OS, AlphaScreen, inhibitor mode | AlphaScreen anti-acetyl-lysine; with virally co-expressed GCN5 acetyltransferase | inhibition, % at 15.6 µM | 350,000 tested, 0.17% active;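 active = every replicate shows inhibition of at least 40%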;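 note: 0% = neutral control wells and 100% = positive control wells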
Cneo AK release: Cryptococcus neoformans cell lysis inducers, primary screen, AK release luminescence, single concentration; C. neoformans lysis, adenylate kinase release luminescence, 4 h; normalised: neutral wells 0, clomiphene wells 100; lysis activity, % at 15 µM; 360,000 tested, 0.2% active; AID 651654, 2012;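 active = mean lysis activity across replicates of at least 80%, whatever share of replicates individually reach that level; inactive = mean lysis activity below 80%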
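Schedule: static 4 h at 37 °C with compound, 1 h detection; system: C. neoformans cells; benchmarks: Clomiphene as positive control; buffer or medium: fresh YPD medium; measure: luminescence rise reflecting yeast cell lysis; measured by: luminescent adenylate kinase detection reagent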
Numbers without * were called inactive; . = no result shown; ! = not confirmed by another sample.

SMILES	C2C12 statin	S100A4 MyoIIA	SIRT5 block	Ecoli rRNA inh	PGC1a acetyl inh	Cneo AK release
COc1ccc(S(=O)(=O)N(C)C[C@H]2OCCCC[C@@H](C)Oc3ccc(NC(=O)CCCN(C)C)cc3C(=O)N([C@H](C)CO)C[C@@H]2C)cc1	.	2.6	-4.1	1.0	0.1	-2.1
CC(C)COc1ccc(CNC(=S)NCc2ccccc2)cc1	-6.9	.	.	.	.	181.9*
CCCC(=O)Nc1ccc2c(c1)C(=O)N(C)[C@@H]1CC[C@@H](CC(=O)NCCc3ccccc3)O[C@H]1CO2	3.3	.	.	1.9	-4.4	.
O=C(NC1CCC1)[C@@H]1[C@@H](CO)[C@@H]2Cn3c(cccc3=O)[C@@H]2N1CCc1ccccc1	8.0	0.6	-2.8	-1.8	.	-3.3
C[C@@H]1CN([C@H](C)CO)C(=O)c2cc(C#CC(C)(C)O)cnc2O[C@@H]1CN(C)C(=O)C1CCOCC1	-4.4	-6.2	-0.3	2.8	1.0	0.2
CCSc1nnc(NC(=O)CSC2=NCCS2)s1	.	1.5	1.4	5.2	94.3*	.
O=C(/C=C/c1cn(CC(O)CN2CCCCC2)c2ccccc12)c1ccccc1 (stereo not drawn)	.	-13.9	-6.0	-37.8*	-30.3	.
Cc1ccc(S(=O)(=O)Nc2ccc3c(c2)C(=O)N([C@H](C)CO)C[C@H](C)[C@@H](CN(C)Cc2ccccc2)O3)cc1	17.6	0.7	-1.2	-2.5	0.2	100.2*!
Cc1ccc(S(=O)(=O)Nc2ccc3c(c2)CC(=O)N([C@H](C)CO)C[C@H](C)[C@@H](CN(C)Cc2ccc4c(c2)OCO4)O3)cc1	76.4*	-15.9	11.0	-1.5	-13.4	1.5
CC(C)c1ccc2c(c1)C(N1CCN(C)CC1)Cc1cccnc1S2 (stereo not drawn)	.	3.0	8.8	-22.3*	.	.
COc1ccc(CNC(=S)N2CCN(Cc3ccccc3)CC2)cc1	.	-0.5	-1.1	-3.4	-5.7	0.0
COc1ccc(C#Cc2ccc3c(c2)[C@@H]2[C@@H](CCN2C(=O)c2ccccc2F)[C@H](CO)N3)cc1	12.2	.	.	2.7	5.5	4.5
COc1cccc(NC(=O)CN(C)C(=O)c2ccccc2Sc2ccccc2C#N)c1	9.4	-4.4	0.7	-18.3*	1.4	1.9
COc1ccc(N2CCN(c3ncnc4scc(-c5ccc(C)cc5)c34)CC2)cc1	-13.7	-5.2	-4.5	2.2	.	0.1
COc1ccc(-c2nn(CCC(=O)O)cc2/C=C2\SC(N)=NC2=O)cc1OC	.	-2.5	27.9*	-2.2	.	.
CC(=O)Nc1ccc(-c2csc(N/N=C(/C)c3ccccc3)n2)cc1	.	-7.3	-4.9	-8.2	-6.9	.
C[C@@H]1CN([C@@H](C)CO)C(=O)c2cccc(NC(=O)CCCCCC(=O)Nc3ccccc3N)c2O[C@@H]1CN(C)S(=O)(=O)c1cccs1	.	7.3	4.1	-3.2	-7.7	.
O=C(NCc1ccc(Cl)cc1)c1ccc2c(=O)n(CC3CCCO3)c(=S)[nH]c2c1 (stereo not drawn)	-12.6	-2.7	16.0*	7.2	3.6	-0.1
O=C(C[C@H]1C[C@H]2c3cc(NC(=O)c4cccnc4)ccc3O[C@H]2[C@@H](CO)O1)NC1CCCCC1	9.9	-0.5	-1.4	11.2	-5.3	11.1
O=C(Cc1ccc(Cl)cc1)Nc1ccc(S(=O)(=O)Nc2cnc3ccccc3n2)cc1	.	1.3	1.4	-33.9*	8.5	.
CC(C)NC(=O)N(C)C[C@@H]1Oc2ccc(NC(=O)Cc3cn(C)c4ccccc34)cc2CC(=O)N([C@@H](C)CO)C[C@H]1C	21.1	4.1	13.4	0.4	-1.1	-9.6
CCOC(=O)c1cccc(NC(=O)C2CCCO2)c1 (stereo not drawn)	101.7*	.	.	.	20.1	-0.2
C[C@@H]1CN([C@H](C)CO)C(=O)c2cc(N(C)C)ccc2O[C@@H](C)CCCCO[C@@H]1CN(C)S(=O)(=O)c1ccccc1	-41.8	-10.5	-2.6	-2.1	9.1	-3.0
Cc1ccc([C@@H]2CC=C(C(=O)O)CN2S(=O)(=O)c2ccccc2C)cc1	3.1	2.6	0.9	-25.2*	.	-1.4

High-throughput results deposited in PubChem by Broad Institute.
